From ChEMBL document CHEMBL4368914, “Tricyclic Indazoles-A Novel Class of Selective Estrogen Receptor Degrader Antagonists” (J Med Chem, 2019) come the findings set out here.

Each structure is given as a SMILES string.

Series [1] can be described thus: Lipophilicity, log D of the compound at pH 7.4 by shake flask method. The class given is physicochemical. The conditions noted are these: buffer. In short, it runs like this:
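Shake-flask measurement of logD at pH 7.4.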

Series [2] deals with T1, Estrogen receptor (Homo sapiens, UniProt P03372).
T1 sequence (P03372 whole entry): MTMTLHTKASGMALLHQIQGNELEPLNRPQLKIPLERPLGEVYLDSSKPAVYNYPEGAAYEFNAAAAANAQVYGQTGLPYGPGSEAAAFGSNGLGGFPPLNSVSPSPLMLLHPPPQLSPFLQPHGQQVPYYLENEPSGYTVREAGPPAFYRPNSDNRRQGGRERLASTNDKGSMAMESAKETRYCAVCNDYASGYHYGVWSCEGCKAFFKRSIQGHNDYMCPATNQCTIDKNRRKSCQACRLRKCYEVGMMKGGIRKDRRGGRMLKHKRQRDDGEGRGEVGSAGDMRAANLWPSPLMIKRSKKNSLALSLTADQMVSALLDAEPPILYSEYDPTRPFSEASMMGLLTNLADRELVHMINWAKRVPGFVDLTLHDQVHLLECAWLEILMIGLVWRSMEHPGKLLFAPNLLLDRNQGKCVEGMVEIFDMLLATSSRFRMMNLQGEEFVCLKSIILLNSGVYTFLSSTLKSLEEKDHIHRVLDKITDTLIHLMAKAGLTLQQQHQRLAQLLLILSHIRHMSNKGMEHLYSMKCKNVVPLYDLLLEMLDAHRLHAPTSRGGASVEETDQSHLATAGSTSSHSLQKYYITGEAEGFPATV
Kind of series: Binding affinity to recombinant human GST-tagged ERalpha LBD expressed in baculovirus-infected insect cells by lantha screen assay.

The nature of series [3]: Fraction unbound in Alderley Park Han Wistar rat plasma by equilibrium dialysis. Type of series: ADME, cell-free. In short, it runs like this:
(§1)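 Equilibrium dialysis from DMSO stock in 10% plasma, either Alderley Park Han Wistar rat plasma or human plasma.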

The nature of series [4]: Intrinsic clearance in human hepatocytes assessed per million cells. The conditions noted are these: read-out: CLH. The class given is ADME, cell-based, Hepatocyte. A digest of the protocol: (§2)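 Rate of metabolism (µl/min/10⁶ cells) measured from DMSO stock in isolated hepatocytes diluted to 1x10⁶ cells/mL.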
Series [5] in a line: Intrinsic clearance in rat hepatocytes assessed per million cells. The class given is ADME, cell-based, Hepatocyte. The conditions noted are these: read-out: CLH. In short, it runs like this:
as §2

The nature of series [6]: Fraction unbound in 10% human plasma by equilibrium dialysis. To be noted: 10% plasma. Type of series: ADME, cell-free. In short, it runs like this:
as §1

For series [7], the target named is T1, Estrogen receptor. Kind of series: Induction of ERalpha degradation in human MCF7 cells after 18 to 24 hrs by in multiplexed cell assay. The class given is cell-based. A digest of the protocol: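 MCF-7 cells were kept at 37 °C, 5% CO₂ in phenol red-free RPMI1640 with 5% charcoal-stripped FCS and 2 mmol/L glutamine. Compounds came from 10 mmol/L DMSO stocks.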

A short description of series [8]: Glutathione reactivity in human liver microsomes assessed as GSH trapping ratio of compound to clozapine. The class given is ADME, Microsome. A digest of the protocol: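 Glutathione trapping in human liver microsomes, expressed as a ratio to clozapine.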

With `C[C@@H]1Cc2c(ccc3[nH]ncc23)[C@@H](c2ccc(/C=C/C(=O)O)cc2)N1CC(C)(C)F`, in series [1], the log distribution coefficient (logD) was 2.9. Further, the IC50 in series [2] was 1.58 nM; in series [7], 0.316 nM. The fraction unbound in series [3] stood at 0.015; in series [6], 0.0087. For the same compound, the figures for the hepatocyte CLint in series [4] and in series [5] were 78 µL/min/1e6 cells and 8 µL/min/1e6 cells, respectively.

In series [1], `COc1c([C@@H]2c3ccc4[nH]ncc4c3C[C@@H](C)N2CC(C)(F)F)ccc(/C=C/C(=O)O)c1F` showed a logD of 2.6. Besides, the IC50 in series [2] was 1.26 nM; in series [7], 6.31 nM. Also, the hepatocyte CLint in series [4] is 7 µL/min/1e6 cells; in series [5], 17 µL/min/1e6 cells. In addition, the free fraction (fraction unbound) in series [6] amounted to 0.0082.

In turn, `COc1cc(/C=C/C(=O)O)cc(F)c1[C@@H]1c2ccc3[nH]ncc3c2C[C@@H](C)N1CC(C)(F)F` returned a pH-dependent lipophilicity (logD) in series [1] of 2.8. Also, the IC50 in series [2] was 0.316 nM; in series [7], 0.2 nM. The hepatocyte CLint was determined as 6 µL/min/1e6 cells in series [4] and 32 µL/min/1e6 cells in series [5]. The compound further had a fraction unbound in series [6] of 0.007.

With `COc1cc(/C=C/C(=O)O)c(F)cc1[C@@H]1c2ccc3[nH]ncc3c2C[C@@H](C)N1CC(C)(F)F`, in series [1], the logD amounted to 2.6. The IC50 in series [2] was 0.501 nM; in series [7], 0.316 nM. The values for the hepatocyte CLint in series [4] and in series [5] were 5 µL/min/1e6 cells and 22 µL/min/1e6 cells, respectively. The same compound yielded a fraction unbound in series [6] of 0.012.

For `CC(C)CN1[C@H](c2ccc(/C=C/C(=O)O)cc2)c2ccc3[nH]ncc3c2C[C@H]1C`, the concentration for half-maximal inhibition (IC50) in series [2] was 10 nM; in series [7], 0.631 nM. Further, the fraction unbound in series [3] worked out at 0.034; in series [6], 0.022. Also, the hepatocyte CLint in series [4] was 30 µL/min/1e6 cells; in series [5], 7 µL/min/1e6 cells. In series [8], the Ratio is recorded as under 0.04.

Consider `CC(C)CN1CCc2c(ccc3[nH]ncc23)[C@H]1c1ccc(/C=C/C(=O)O)cc1`, for which the logD in series [1] was found to be 1.9. The IC50 is 25.1 nM in series [2] and 6.31 nM in series [7]. Moreover, the fraction unbound in series [3] came out at 0.036; in series [6], 0.07. The hepatocyte CLint amounted to 51 µL/min/1e6 cells in series [4] and 10 µL/min/1e6 cells in series [5]. Further, the Ratio in series [8] is given as under 0.04.

Consider `CC(C)CN1CCc2c(ccc3[nH]ccc23)C1c1ccc(/C=C/C(=O)O)cc1` (stereo unspecified), for which the logD in series [1] worked out at 1.7. Moreover, the IC50 is 316 nM in series [2] and 63.1 nM in series [7]. In addition, the values for the fraction unbound in series [3] and in series [6] were 0.068 and 0.033, respectively. The values for the hepatocyte CLint in series [4] and in series [5] were 8 µL/min/1e6 cells and 20 µL/min/1e6 cells, respectively.

Take `CC(C)CN1CCc2cc(O)ccc2[C@H]1c1ccc(/C=C/C(=O)O)cc1`: the fraction unbound in series [3] is 0.037.

Take `COc1cc(/C=C/C(=O)O)ccc1[C@]1(C)c2ccc3[nH]ncc3c2C[C@@H](C)N1CC(C)(C)F`: the logD in series [1] was determined as 1.9. Moreover, the IC50 was 3.98 nM in series [2] and 2.51 nM in series [7]. The figures for the hepatocyte CLint in series [4] and in series [5] were 4 µL/min/1e6 cells and 10 µL/min/1e6 cells, respectively. In addition, in series [6], the free fraction (fraction unbound) is 0.077.

On to `C[C@@H]1Cc2c(ccc3[nH]ncc23)[C@@](C)(c2c(F)cc(/C=C/C(=O)O)cc2F)N1CC(C)(F)F`, for which the logD in series [1] was determined as 3. Further, the IC50 in series [2] was 0.316 nM; in series [7] it was 0.794 nM. For the same compound, the fraction unbound in series [3] was determined as 0.0076; in series [6] it was 0.0027. The hepatocyte CLint in series [4] stood at 6 µL/min/1e6 cells; in series [5] it was 20 µL/min/1e6 cells.

As for `CC(C)CN1CCc2cccc3[nH]cc(c23)C1c1ccc(/C=C/C(=O)O)cc1` (stereo unspecified), in series [1], the logD was 1. Further, the IC50 in series [2] is 39800 nM; in series [7], over 10000 nM. Also, in series [5], the hepatocyte CLint was found to be 10 µL/min/1e6 cells. In series [6], this compound registered a fraction unbound of 0.11.
